Screening data: PubChem, several laboratories
AI-2 QS mod = Vibrio harveyi AI-2 quorum sensing modulation; 300,000 compounds, 0.4% hits; activity change, % at 7.5 µM; Vibrio harveyi JMH597 AI-2 luminescence/OD600 ratio, 9 h; stronger effect = lower value; strain lacks LuxN and CqsS sensors; 0 = neutral-control median; in the data active = activity change below about -75%, passing the limit was not always enough;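 also: luminescence divided by OD600 gain over 9 h not by final OD600 alone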
AHR act = activates the human aryl hydrocarbon receptor; AID 2796; P35869; AHR-responsive luciferase reporter cells, luminescence; 320,000 compounds, 2.5% hits; activation, % at 5 µM; in the data active = activation above about 47%;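 also: 0% = vehicle wells and 100% = reference agonist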
TbMetRS inhib = Trypanosoma brucei MetRS inhibition. purified T. brucei MetRS, ATP depletion, Kinase-Glo luminescence. inhibition, % at 11.9 µM. 360,000 compounds, 0.4% hits. AID 624268;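 active = inhibition above a per-plate cutoff of the control wells' mean inhibition plus 3 SD, cut at about 5.5% in these data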;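 also: 0% = DMSO wells median and 100% = median of wells with control inhibitor compound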
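Material: parasite MetRS enzyme / Replication: singlicate, one well per compound / Signal: luminescence of leftover ATP / Schedule: 2 h aminoacylation at 25 °C after 15 min preincubation / Medium: HEPES-MgCl2-KCl buffer plus DTT, spermine, BSA, pyrophosphatase / Doses: 11.9 µM single point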
MsrA act = activators of bovine methionine sulfoxide reductase A; purified bovine MsrA, absorbance read-out; 360,000 compounds, 0.3% hits; activation, % at 10.6 µM; in the data active = activation above about 7.5%;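 also: 0% = vehicle and 100% = reference activator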
MsrA inhibitor = inhibitors of bovine MsrA; purified bovine MsrA, absorbance read-out; inhibition, % at 15.5 µM; 360,000 compounds, 0.75% hits; in the data active = inhibition above about 4.5%;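 also: 0% = vehicle wells with enzyme and 100% = reference inhibitor wells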
HTR2A ag = mouse HTR2A agonism via beta-arrestin recruitment | CHO-K1 mHTR2A beta-arrestin complementation, luminescence; percent of 30 µM serotonin response | activation, % at 7.6 µM | 360,000 compounds, 0.66% hits;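 active = activation above a run cutoff, the mean activation of all tested compounds plus 3 SD, cut at about 14% in these data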;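 also: 0% = plate median of compound wells and 100% = 30 µM serotonin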
Target sequence (P35363 whole entry, looked up): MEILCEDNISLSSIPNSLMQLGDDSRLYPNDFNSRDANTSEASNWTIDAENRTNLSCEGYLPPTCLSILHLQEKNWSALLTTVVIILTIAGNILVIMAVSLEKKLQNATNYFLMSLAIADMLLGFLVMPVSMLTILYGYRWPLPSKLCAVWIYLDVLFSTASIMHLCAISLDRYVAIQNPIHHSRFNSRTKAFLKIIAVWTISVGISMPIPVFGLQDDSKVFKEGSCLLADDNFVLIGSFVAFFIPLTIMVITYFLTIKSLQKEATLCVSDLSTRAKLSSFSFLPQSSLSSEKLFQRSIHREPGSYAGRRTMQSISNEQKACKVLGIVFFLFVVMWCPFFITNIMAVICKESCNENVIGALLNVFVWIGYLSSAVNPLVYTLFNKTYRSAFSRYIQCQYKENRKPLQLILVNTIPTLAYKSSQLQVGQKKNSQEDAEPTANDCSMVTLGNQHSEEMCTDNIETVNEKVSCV
* marks the source's active call; other numbers are inactive results; . = not tested or not shown. Only some compounds are listed: those with a hit (about 4.4% of all), similar ones and a draw of the others.

SMILES | AI-2 QS mod | AHR act | TbMetRS inhib | MsrA act | MsrA inhibitor | HTR2A ag
Cc1ccc(C(=O)NC(=S)NNC(=O)c2ccccc2)cc1 | -150.5* | 1.6 | -1.5 | -3.4 | 1.6 | 0.3
CCCCCCn1nc(C(=O)N(CCOC)c2c(N)n(CCCC)c(=O)[nH]c2=O)c2ccccc2c1=O | -1.0 | 5.1 | -0.5 | -2.5 | 0.8 | 2.4
CC(C(=O)Nc1ccccc1Br)c1ccc([N+](=O)[O-])cc1 (stereo not drawn) | -1.3 | -3.0 | -0.8 | -14.3 | -0.1 | 1.3
O=C(N/N=C/c1cccc([N+](=O)[O-])c1)c1cc[n+](CCO)cc1 | -6.0 | 8.7 | -0.1 | 0.0 | -0.3 | 3.2
Cc1ncc(C(O)c2ccccc2)n1Cc1ccccc1 (stereo not drawn) | . | . | -0.2 | -0.1 | 0.7 | 2.2
Cc1ccccc1-c1ccc(=O)n(CC(=O)Nc2ccc(-n3cnnn3)cc2)n1 | 18.7 | 5.3 | 0.2 | -2.6 | 0.3 | -8.3
Cc1sc(NC(=S)NC(=O)C2CCCCC2)c(C(N)=O)c1C | 24.5 | 56.3* | 0.3 | -1.9 | -0.8 | -0.5
O=C(OCC1COC(c2ccccc2)(c2ccccc2)O1)c1ccccc1 (stereo not drawn) | . | . | 0.4 | -2.9 | -0.6 | -2.4
O=C(c1ccc([N+](=O)[O-])cc1[N+](=O)[O-])n1cnc2ccccc21 | 44.6 | 59.1* | 0.9 | 1.9 | -0.2 | 3.4
COc1ccc([C@H]2C[C@H](O)[C@@H](n3cc(-c4ccc(F)cc4)nn3)CN2Cc2cccs2)cc1 | . | . | -1.3 | -1.3 | -0.1 | 3.5
Cc1ccc(Nc2nc(N)nc(CSc3ncccn3)n2)cc1 | 8.0 | 67.8* | -0.4 | -8.1 | -0.7 | -1.1
COc1ccc([C@H]2C[C@@H](O)[C@H](n3cc(COC(=O)c4ccccc4)nn3)CN2CC2CCCCC2)cc1 | . | . | -0.9 | -5.4 | 0.7 | 4.2
O=C(Nc1nc2c(Cl)cccc2s1)C1CC1 | 20.0 | 54.9* | 0.6 | -3.3 | 0.4 | 1.6
CCOc1ccccc1CN1CCN(Cc2[nH]c3ccccc3c2C)CC1CCO (stereo not drawn) | 13.6 | 51.4* | -1.6 | -11.2 | 0.1 | -10.7
C/C(=N\N=C(N)N)c1ccc(C)c(C)c1 | 4.0 | 59.4* | -0.2 | -2.8 | -1.0 | -2.6
C[n+]1ccccc1/C=C/c1cc(Br)ccc1O | 16.3 | 59.9* | 0.2 | 0.3 | 2.5 | -7.9
O=c1c2cc(Br)ccc2nc(-c2ccc([N+](=O)[O-])cc2)n1O | -167.5* | 1.8 | 0.0 | 1.0 | -0.8 | 0.3
O=C(N[C@H](C(=O)N1CCC[C@H]1C(=O)NC1CCCC1)C1CCCCC1)c1ccc(Cl)cc1Cl | . | . | . | . | 0.1 | .
Cc1ccccc1NC(=O)Cc1nc(COC(=O)CC(C)c2ccccc2)cs1 (stereo not drawn) | . | . | -0.2 | 0.8 | 0.8 | -4.3
COc1ccc(C(=O)N2CCCCC2c2cc(C(=O)NCc3cccnc3)no2)cc1 (stereo not drawn) | . | . | -0.2 | 2.2 | -0.4 | -3.2
Cc1ccc(-c2cc3nc(C)cc(C)n3n2)cc1 | -11.0 | 61.9* | -0.2 | -3.4 | -1.2 | -5.7
COc1ccc(CCN(C)C(=O)c2ccc(C)c(S(=O)(=O)N3CCCCC3)c2)cc1OC | . | -0.5 | -0.3 | -0.2 | -0.5 | 3.7
COc1ccc(C(C#N)=Cc2ccc(OC)c(OC)c2)cc1 | . | . | 0.0 | -2.4 | 0.1 | 0.8
Nc1[nH]c(C(=O)c2ccccc2)c(-c2ccc3ccccc3c2)c1C(=O)NCc1cccc2ccccc12 | . | . | . | . | 1.8 | .
Cc1ccc(-n2[nH]c(=O)c3cccnc32)cc1 | 13.0 | 63.7* | -1.0 | -6.8 | -0.2 | 4.6
SMILES | AI-2 QS mod | AHR act | TbMetRS inhib | MsrA act | MsrA inhibitor | HTR2A ag
Cc1ccc(C)c(S(=O)(=O)N/N=C/c2ccc(F)cc2)c1 | 5.6 | 73.6* | -0.5 | -3.9 | -0.2 | -1.1
O=C(Nc1cccc(Cl)c1)Nc1sccc1-c1nc2ccccc2s1 | 48.7 | 48.7* | 0.2 | -4.4 | 1.2 | 3.7
CCc1cc(=O)oc2cc(C)cc(OCC(=O)NCc3ccncc3)c12 | 16.2 | 74.9* | -0.4 | -2.6 | 0.6 | 5.9
O=C(Cc1cccs1)Nc1nc2c(ccc3ccccc32)s1 | -9.6 | 60.5* | -0.1 | 0.9 | 1.8 | -5.9
COc1ccccc1CN(C)C(=O)C(NC(=O)Cc1cccc2ccccc12)C(C)C (stereo not drawn) | 9.7 | 1.0 | 0.1 | -0.3 | 1.1 | -0.6
O=C(COc1ccccc1)Nc1ccc(S(=O)(=O)N2CCCC2)cc1 | -94.9* | -1.6 | 0.1 | 0.0 | 0.7 | -7.5
